Test results from ChEMBL document CHEMBL1148218, “Structures of new beta-carboline-type alkaloids with antiallergic effects from Stellaria dichotoma(1,2)” (J Nat Prod, 2004).
Structures can show the parent of a compound that is named as a salt.

Tests used:
[1] = system: RBL-2H3; assay: Inhibition of beta-hexosaminidase in anti-DNP IgE sensitized rat RBL2H3 cells at 100 uM after 10 mins; format: functional; details: RBL-2H3, 10 min
How it was run: (§1)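 IgE-sensitized RBL-2H3 cells (2 × 10^5/well) in Siraganian buffer with 5.6 mM glucose, 1 mM CaCl2, 0.1% BSA, 10 min at 37 °C; sample in DMSO (final 0.1%) added for 10 min, then DNP-BSA (final 10 μg/mL). After 10 min supernatant reacted with 1 mM p-nitrophenyl-N-acetyl-β-D-glucosaminide, pH 4.5, 37 °C, 1 h; stopped at pH 10, A405. Percent inhibition; IC50 determined graphically.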

[2] = system: RBL-2H3; assay: Inhibition of beta-hexosaminidase in anti-DNP IgE sensitized rat RBL2H3 cells after 10 mins; format: functional, cell-based; details: RBL-2H3, 10 min; how it was run: as §1
[3] = system: RBL-2H3; assay: Inhibition of anti-DNP IgE-induced TNFalpha production in rat RBL2H3 cells after 4 hrs by ELISA; format: functional, cell-based; details: RBL-2H3, 4 h
How it was run: (§2)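 RBL-2H3 cells (2 × 10^5/well in MEM) sensitized with anti-DNP IgE, then stimulated with DNP-BSA antigen in presence of sample; TNF-α and IL-4 in medium measured 4 h later by rat ELISA. Percent inhibition calculated; IC50 read graphically.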

[4] = system: RBL-2H3; assay: Inhibition of anti-DNP IgE-induced IL4 production in rat RBL2H3 cells after 4 hrs by ELISA; format: functional, cell-based; details: RBL-2H3, 4 h; how it was run: as §2
[5] = system: Mus musculus; assay: Antiallergic activity in ddY mouse ear at 200 mg/kg, po by passive cutaneous anaphylaxis reaction; format: functional

| SMILES | inhibition at 100 µM [1] | also measured |
| --- | --- | --- |
| CCC(O)c1cc(OC)c2c(c1)OCO2 (configuration not stated) | 1.2% | – |
| COc1ccc(CCC(=O)O)cc1OC | 2.3% | – |
| O=Cc1ccc(CO)[nH]1 | 8.5% | – |
| O=Cc1ccc(CO)o1 [AES-103] | 3.4% | – |
| COc1cc(C(C)=O)ccc1O [APOCYNIN] | 2.3% | – |
| C[C@H](O)c1nc(C(=O)O)cc2c1[nH]c1ccccc12 [DICHOTOMINE A] | 5.9% | – |
| O=C(O)c1cc2c([nH]c3ccccc32)c([C@@H](O)CO)n1 [DICHOTOMINE B] | 1.2% | – |
| COC(=O)c1cc2c([nH]c3ccccc32)c([C@@H](O)CO)n1 [DICHOTOMINE C] | 89.2% | IC50 [2]: 62 µM; IC50 [3]: 19 µM; IC50 [4]: 15 µM |
| CCCCOC(=O)c1cc2c([nH]c3ccccc32)c([C@@H](O)CO)n1 [DICHOTOMINE D] | 11.2% | – |
| CN1CCC(=C2c3ccccc3CC(=O)c3sccc32)CC1 [KETOTIFEN FUMARATE] | – | IC50 [2]: 220 µM |
| COc1ccc(/C=C/C(=O)Nc2ccccc2C(=O)O)cc1OC [TRANILAST] | – | inhibition in vivo at 200 mg/kg [5]: 72.4%; IC50 [2]: 490 µM |
| COc1cc(C(=O)O)ccc1O [VANILLIC ACID] | 8.4% | – |
| COc1cc(C=O)ccc1O [VANILLIN] | 5.9% | – |
